The text below walks through data of ChEMBL document CHEMBL3769301, “Novel cis-selective and non-epimerisable C3 hydroxy azapodophyllotoxins targeting microtubules in cancer cells” (Eur J Med Chem, 2016).

The structures appear in SMILES notation. Active and inactive are the calls of the source. The calls are words filed in the database; no cut-off is given here.

Holding throughout (type): cell-based
Experiment [1] has as its system MCF7. Nature of the experiment: Induction of microtubule cytoskeleton destabilization in human MCF7 cells assessed as nuclear atypia at 250 nM after 6 hrs by Hoechst 33342 staining-based confocal fluorescence microscopy. The procedure, abridged: (§1)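 MCF-7 cells in RPMI 1640 with 10% FBS were grown on glass coverslips for 42 h to 70–80% confluency. They were exposed to 250 nM compound or 0.01% DMSO for 6 h, then fixed in methanol at −20 °C for 10 min. Staining used anti-α-tubulin (1:2000) with Alexa488 secondary (1:400) and Hoechst 33342 (1 μg/ml), imaged by confocal microscopy (63x oil). There were three independent experiments, each in duplicate.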

Experiment [2] relates to MCF7. The experiment in a line: Induction of microtubule cytoskeleton destabilization in human MCF7 cells assessed as pyknosis at 250 nM after 6 hrs by Hoechst 33342 staining-based confocal fluorescence microscopy. The procedure, abridged: as §1
Experiment [3] has as its system MCF7. The experiment in a line: Inhibition of microtubule cytoskeleton polymerization in human MCF7 cells assessed as repolymerization at 250 nM cells preincubated on ice followed rewarmed to 37 degC in presence of compound for 30 mins by Hoechst 33342 staining-based confocal fluorescence microscopy. The method, boiled down:
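No pre-treatment: after 42 h on coverslips, MCF-7 cells were held on ice for 30 min to depolymerise microtubules. A cold control set was fixed at once; the rest were rewarmed for 30 min at 37 °C/5% CO2 with 250 nM compound or 0.01% DMSO. All were fixed in methanol at −20 °C, stained for α-tubulin and Hoechst, and examined by confocal imaging. There were three independent experiments.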

The test system of experiment [4] is MCF7. The experiment in a line: Inhibition of microtubule cytoskeleton polymerization in human MCF7 cells assessed as repolymerization at 250 nM pretreated for 6 hrs followed by incubation for 30 mins on ice then rewarmed to 37 degC for 30 mins by Hoechst 33342 staining-based confocal fluorescence microscopy. The procedure, abridged:
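Pre-treatment: MCF-7 cells on coverslips were exposed to 250 nM compound or 0.01% DMSO for 6 h, then held at 4 °C on ice for 30 min. One set was fixed after cold depolymerisation; the others were returned to 37 °C/5% CO2 for 30 min to repolymerise. Cells were fixed in −20 °C methanol, stained for α-tubulin and Hoechst, and imaged by confocal microscopy. There were three independent experiments.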

In experiment [5] the test system is MCF7. The experiment in a line: Induction of microtubule cytoskeleton destabilization in human MCF7 cells assessed as accumulation of binucleate cells at 250 nM after 6 hrs by Hoechst 33342 staining-based confocal fluorescence microscopy. The method, boiled down:
as §1

Experiment [6] deals with MCF7. The experiment in a line: Induction of microtubule cytoskeleton destabilization in human MCF7 cells assessed as uncongressed/misaligned chromosomes at 250 nM after 6 hrs by Hoechst 33342 staining-based confocal fluorescence microscopy. The method, boiled down: as §1
Experiment [7] deals with MCF7. The experiment in a line: Induction of microtubule cytoskeleton destabilization in human MCF7 cells assessed as abberation in spindle morphology and polarity at 250 nM after 6 hrs by Hoechst 33342 staining-based confocal fluorescence microscopy. The procedure, abridged:
as §1

Experiment [8] has as its system MCF7. Nature of the experiment: Induction of microtubule cytoskeleton destabilization in human MCF7 cells assessed as shorter and more disorderd microtubule at 250 nM after 6 hrs by Hoechst 33342 staining-based confocal fluorescence microscopy. The method, boiled down:
as §1

Turning to `COc1cc([C@@H]2c3cc4c(cc3[C@H](O)[C@H]3COC(=O)[C@H]23)OCO4)cc(OC)c1OC`, the outcome in the experiment with MCF7 [1] and with MCF7 [2] was Active.

For the compound `O=C1OC[C@]2(O)Nc3c(c4cccnc4c4ncccc34)[C@@H](c3ccccc3C(F)(F)F)[C@@H]12` (mixture of isomers), the inhibition result with MCF7 [3] and in the experiment with MCF7 [4] was “inactive” each time. For the same compound, the outcome in the experiment with MCF7 [5], in the experiment on MCF7 [6], in the experiment with MCF7 [7], in the experiment on MCF7 [8], in the experiment on MCF7 [1] and with MCF7 [2] was Active.

Regarding `O=C1OC[C@]2(O)Nc3c(c4cccnc4c4ncccc34)[C@@H](c3ccccc3OC(F)(F)F)[C@H]12` (mixture of isomers), the inhibition entry with MCF7 [3] and in the experiment on MCF7 [4] was “inactive” throughout. In addition, the outcome in the experiment with MCF7 [5], in the experiment with MCF7 [6], in the experiment with MCF7 [7], in the experiment on MCF7 [8], in the experiment with MCF7 [1] and with MCF7 [2] was Active.
